Results pooled from the literature.
Protocols differ between the studies behind these lines.
Target: Dual specificity tyrosine-phosphorylation-regulated kinase 1B (DYRK1B, Homo sapiens, UniProt Q9Y463)
Effect on: enzyme activity
Action: inhibitor

SMILES	test	setting	remaining activity [%]
Nc1ncnc2occ(-c3ccc(NC(=O)Nc4cc(C(F)(F)F)ccc4F)cc3)c12		20 µM	80
Cc1cnc(NC2CCOCC2)nc1-n1cnc(C(=O)NC(CN)c2cc(F)cc(Cl)c2)c1 (centres unmarked)	radiometric	1 µM	80
O=C(Nc1cnn(-c2csc(C(=O)NC3COC3)c2)c1)Nc1c(F)cccc1Cl		5 µM	82.8
CC(C)(O)[C@H]1CC[C@H](Nc2ccc3ncc(-c4cccc(C(F)(F)F)c4)n3n2)CC1		1 µM	15.3
O=C(O)c1ccc2c(c1)nc(NCCc1ccccc1)c1ccncc12	radiometric	1 µM	114
COc1cc(Cl)c(C(=O)N[C@@H](CN[C@H]2CC[C@@H](N)CC2)Cc2ccc(C#N)cc2)cc1-c1ccc(CN[C@H](C)c2ccc(C)cc2)o1		1 µM	101
O=C(Nc1cnn(-c2csc(C(=O)NC3COC3)c2)c1)Nc1ccccc1Cl		5 µM	87
O=C(O)c1ccc2c(c1)nc(Nc1ccc(Cl)cc1)c1ccncc12	radiometric	1 µM	65
